# Laboratory results: ChEMBL document CHEMBL4038317, “Discovery of a Benzamide Derivative That Protects Pancreatic β-Cells against Endoplasmic Reticulum Stress” (J Med Chem, 2017)
# Activity calls are given as the source filed them. The rule behind the calls is not given here.
# How the values were obtained:
# INS1 [1] = assay: Effect on CHOP mRNA level in rat INS-1 cells up to 10 uM after 8 hrs by qRT-PCR analysis; assay type: ADME, cell-based; conditions: ins1, 8 h
# How it was run: (§1)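 INS-1 cells, 4×10^5 per well, were exposed to tunicamycin 0.1 μg/mL with compound or DMSO for 8 h. qRT-PCR for ATF4, CHOP, Bip, GRP94, or spliced XBP1 using splicing-specific primers. Values were normalized to cyclophilin A by ΔΔCt and given as fold over untreated control. Triplicate wells, 3 independent experiments.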
# Mus musculus [2] = assay: Antidiabetic activity in STZ-induced diabetic C57BL/6 mouse model assessed as total pancreatic islet beta-cell area at 5 mg/kg, ip administrated qd with streptozotocin for 5 days followed by compound administration alone for 2 more weeks by DAPI-staining based confocal microscopic analysis (reference value: 30.2 +/- 7.9%); assay type: functional
# How it was run: (§2)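 At the end of treatment in the STZ mouse model, pancreases were formalin-fixed, paraffin-embedded and serially sectioned at 100 μm intervals. Six sections were stained for insulin and glucagon with DAPI counterstain and imaged by confocal microscopy. Insulin-positive cells demarcated islets; total islet area per section and cells per islet were quantified.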
# Beta-TC6 = assay: Cytoprotective activity in mouse BetaTC6 cells assessed as protection against tunicamycin-induced ER stress-mediated reduction in cell viability after 3 days by CellTiter-Glo assay; assay type: functional, cell-based
# How it was run: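 βTC6 cells, 3×10^3 per well, were exposed to tunicamycin 0.3 μg/mL with compound or DMSO for 72 h. Intracellular ATP was read by luminescence and expressed as fold of no-tunicamycin cells. Triplicate wells, three independent experiments.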
# INS1 [3] = assay: Cytoprotective activity against tunicamycin ER stress-induced apoptosis in rat INS-1 cells assessed as inhibition of tunicamycin-induced cleaved caspase3 expression up to 1 uM after 24 hrs by Western blot analysis; assay type: functional, cell-based
# How it was run: (§3)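 INS-1 cells, 8×10^5 per 60-mm dish, were exposed to tunicamycin 0.1 μg/mL plus compound or DMSO for 24 h. 20 μg lysate protein was run on 7% SDS-PAGE and immunoblotted for cleaved caspase-3 and PARP (1:1000), with α-tubulin as loading control; 3 independent experiments.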
# INS1 [4] = assay: Cytoprotective activity against tunicamycin ER stress-induced apoptosis in rat INS-1 cells assessed as inhibition of tunicamycin-induced cleaved PARP expression up to 1 uM after 24 hrs by Western blot analysis; assay type: functional, cell-based; how it was run: as §3
# INS1 [5] = assay: Cytoprotective activity against tunicamycin ER stress-induced apoptosis in rat INS-1 cells assessed as viable cells at 0.1 uM after 48 hrs by phase contrast microscopic analysis; assay type: functional, cell-based
# How it was run: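 INS-1 cells were exposed to tunicamycin 0.1 μg/mL with compound (0.1 μM) or DMSO for 48 h. Live-cell phase-contrast images were taken at 10×; 3 independent experiments.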
# [6] = biological target: T1, Cyclic AMP-dependent transcription factor ATF-6 alpha (Rattus norvegicus) (UniProt G3V909); assay: Inhibition of tunicamycin ER stress-induced ATF6 activation in rat INS-1 cells assessed as suppression of increase in Bip mRNA levels up to 10 uM after 8 hrs by qRT-PCR analysis; assay type: cell-based; how it was run: as §1
# T1 sequence (whole entry): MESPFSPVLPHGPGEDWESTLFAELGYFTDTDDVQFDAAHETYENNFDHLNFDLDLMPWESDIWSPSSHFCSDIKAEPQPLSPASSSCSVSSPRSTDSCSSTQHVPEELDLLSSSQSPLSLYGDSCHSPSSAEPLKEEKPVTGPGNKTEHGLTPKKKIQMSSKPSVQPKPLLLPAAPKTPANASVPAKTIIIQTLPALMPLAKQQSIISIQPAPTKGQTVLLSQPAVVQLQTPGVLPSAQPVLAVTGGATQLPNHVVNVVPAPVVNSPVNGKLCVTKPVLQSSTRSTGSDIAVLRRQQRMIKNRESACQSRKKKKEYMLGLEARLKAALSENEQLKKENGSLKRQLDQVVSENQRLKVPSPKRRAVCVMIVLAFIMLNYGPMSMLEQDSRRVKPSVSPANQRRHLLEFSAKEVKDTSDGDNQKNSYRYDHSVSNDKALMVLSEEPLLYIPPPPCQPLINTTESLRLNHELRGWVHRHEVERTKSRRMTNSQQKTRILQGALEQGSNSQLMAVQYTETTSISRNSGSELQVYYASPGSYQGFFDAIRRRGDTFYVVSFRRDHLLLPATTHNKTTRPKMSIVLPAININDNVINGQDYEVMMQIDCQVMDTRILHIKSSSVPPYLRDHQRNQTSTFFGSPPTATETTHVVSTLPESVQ
# [7] = biological target: T1, Cyclic AMP-dependent transcription factor ATF-6 alpha (Rattus norvegicus); assay: Inhibition of tunicamycin ER stress-induced ATF6 activation in rat INS-1 cells assessed as suppression of increase in […] mRNA levels up to 10 uM after 8 hrs by qRT-PCR analysis; assay type: cell-based; how it was run: as §1
# Mus musculus [8] = assay: Toxicity in STZ-induced diabetic C57BL/6 mouse model assessed as effect on alpha-cells at 5 mg/kg, ip administrated qd with streptozotocin for 5 days followed by compound administration alone for 2 more weeks by DAPI-staining based confocal microscopic analysis; assay type: organism-based; conditions: in vivo, 120 h; how it was run: as §2
# Rattus norvegicus = organism: Rattus norvegicus; assay: Inhibition of IRE1alpha activation in rat INS-1 cells assessed as suppression of tunicamycin-induced increase in XBP1 mRNA levels up to 10 uM after 8 hrs by agarose gel electrophoresis method; assay type: cell-based
# How it was run: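 INS-1 cells were exposed to tunicamycin 0.1 μg/mL with compound or DMSO for 8 h. Total XBP1 mRNA was amplified by RT-PCR, and the spliced and unspliced forms were separated electrophoretically.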
# Mus musculus [9] = assay: Antidiabetic activity in STZ-induced diabetic C57BL/6 mouse model assessed as decrease in blood glucose level at 5 mg/kg, ip administrated qd with streptozotocin for 5 days followed by compound administration alone for 2 more weeks; assay type: functional, organism-based; conditions: TDE = time-dependent effect
smiles,measurement,setting,value
O=C(NCc1ccc(C(F)(F)F)cc1)c1cccc(CN2CCCCC2)c1,Activity,INS1 [1],Non-Toxic
same,Activity,Mus musculus [2],67.4%
same,Activity,Beta-TC6,Dose-dependent effect
same,inhibition,INS1 [3],Active
same,inhibition,INS1 [4],Active
same,Activity,INS1 [5],Active
same,inhibition,[6],Active
same,inhibition,[7],Active
same,Activity,Mus musculus [8],Non-Toxic
same,inhibition,Rattus norvegicus,Active
same,Activity,Mus musculus [9],Tde
